Measured values as given in publication PMC9340768 (Journal of Medicinal Chemistry, 2022).
One block for each compound: values may come before it.

Columns and labels:
[1] = test system: human PBMCs cocultured with HT1376; test: PBMC/HT1376 coculture cytokine secretion assay; assay type: cell-based; details: anti-CD3 stimulated PBMCs with HT1376
Outline: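 Frozen healthy-donor human PBMCs were thawed, washed in PBS with benzonase and resuspended in RPMI with 10% heat-inactivated FBS, HEPES and glutamine. PBMCs (1 × 10^6/mL) were plated with tumor cells (1 × 10^5/mL) at 10:1, stimulated with soluble anti-CD3 OKT3 (100 ng/mL), and given diluted test compound. Incubation was 2 days at 37 °C, 5% CO2. Supernatant IFNγ and IL-2 were measured by Luminex; four-parameter fit, n = 3.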

CD137 = CD137 (Homo sapiens, UniProt Q07011+Q96NY8); test: HT1376/CD137 reporter coculture assay; assay type: cell-based
[2] = Pharmacokinetics in Sprague-Dawley rats; details: rat, in vivo, iv, 2 mg/kg
[3] = 1:2 (BCY10918) vs 1:1 (BCY10572)

CD137, sequence (Q07011 24-255): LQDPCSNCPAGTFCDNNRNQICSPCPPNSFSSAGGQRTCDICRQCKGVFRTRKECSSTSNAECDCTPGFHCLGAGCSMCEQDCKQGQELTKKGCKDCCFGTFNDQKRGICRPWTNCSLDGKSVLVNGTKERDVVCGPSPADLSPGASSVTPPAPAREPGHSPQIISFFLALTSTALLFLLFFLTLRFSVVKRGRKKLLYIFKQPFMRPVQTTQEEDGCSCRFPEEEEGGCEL
CD137, sequence (Q96NY8 32-510): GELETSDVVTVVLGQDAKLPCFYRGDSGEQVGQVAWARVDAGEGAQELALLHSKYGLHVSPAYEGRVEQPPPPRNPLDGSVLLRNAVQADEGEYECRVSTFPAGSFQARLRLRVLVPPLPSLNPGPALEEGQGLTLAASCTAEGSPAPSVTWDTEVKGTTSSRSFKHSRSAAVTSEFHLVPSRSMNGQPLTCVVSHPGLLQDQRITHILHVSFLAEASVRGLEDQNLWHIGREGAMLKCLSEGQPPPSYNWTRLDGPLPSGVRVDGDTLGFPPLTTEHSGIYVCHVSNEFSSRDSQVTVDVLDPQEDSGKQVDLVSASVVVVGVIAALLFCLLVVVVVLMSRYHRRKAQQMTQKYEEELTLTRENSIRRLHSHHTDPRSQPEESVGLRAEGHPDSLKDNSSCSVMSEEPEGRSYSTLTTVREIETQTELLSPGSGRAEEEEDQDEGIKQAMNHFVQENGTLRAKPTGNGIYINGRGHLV

SMILES: CCCC[C@@H]1NC(=O)[C@H](Cc2ccc(O)cc2)NC(=O)[C@@H]2CCCN2C(=O)[C@H](CC(=O)O)NC(=O)[C@H](C)NC(=O)[C@H](Cc2ccccc2)NC(=O)[C@@H]2CSCCC(=O)N3CN(CN(C3)C(=O)CCSC[C@@H](C(=O)N[C@@H](C)C(N)=O)NC1=O)C(=O)CCSC[C@H](NC(C)=O)C(=O)N[C@@H](CC(C)(C)C)C(=O)N1CCC[C@H]1C(=O)N[C@@H](CCC(=O)O)C(=O)N[C@H](CCCCNC(=O)CCc1cn(CCOCCOCCOCCN(CCOCCOCCOCCC(=O)N[C@H]3CSCCC(=O)N4CN5CN(C4)C(=O)CCSC[C@H](NC(=O)[C@@H](CC(=O)O)NC(=O)[C@H](Cc4cccc6ccccc46)NC(=O)[C@@H]4CCCN4C3=O)C(=O)N[C@@H](CCSC)C(=O)N[C@@H](CCCCNC(=N)N)C(=O)N[C@@H](CC(=O)O)C(=O)N[C@H](Cc3c[nH]c4ccccc34)C(=O)N[C@@H](CO)C(=O)N[C@@H]([C@@H](C)O)C(=O)N3CCC[C@H]3C(=O)N3C[C@H](O)C[C@H]3C(=O)N[C@H](Cc3c[nH]c4ccccc34)C(=O)N[C@H](C(N)=O)CSCCC5=O)CCOCCOCCOCCn3cc(CCC(=O)NCCCC[C@H]4NC(=O)[C@H](CCC(=O)O)NC(=O)[C@@H]5CCCN5C(=O)[C@H](CC(C)(C)C)NC(=O)[C@@H](NC(C)=O)CSCCC(=O)N5CN6CN(C5)C(=O)CCSC[C@H](NC(=O)[C@H](Cc5ccc(O)cc5)NC(=O)[C@@H]5CCCN5C4=O)C(=O)N[C@@H](Cc4ccccc4)C(=O)N[C@@H](C)C(=O)N[C@@H](CC(=O)O)C(=O)N4CCC[C@H]4C(=O)N[C@@H](Cc4ccc(O)cc4)C(=O)N[C@@H](CCCC)C(=O)N[C@H](C(=O)N[C@@H](C)C(N)=O)CSCCC6=O)nn3)nn1)C(=O)N1CCC[C@H]1C(=O)N[C@@H](Cc1ccc(O)cc1)C(=O)N2 [BCY13144]
- secretion of proinflammatory cytokines IFNγ and IL-2 [1]: No IL-2 or IFNγ secretion was observed

SMILES: CCCC[C@@H]1NC(=O)[C@H](Cc2ccc(O)cc2)NC(=O)[C@@H]2CCCN2C(=O)[C@H](CC(=O)O)NC(=O)[C@H](C)NC(=O)[C@H](Cc2ccccc2)NC(=O)[C@@H]2CSCCC(=O)N3CN(CN(C3)C(=O)CCSC[C@@H](C(=O)N[C@@H](CNC(=O)CCc3cn(CCOCCOCCOCCN(CCOCCOCCOCCC(=O)N[C@H]4CSCCC(=O)N5CN6CN(C5)C(=O)CCSC[C@H](NC(=O)[C@@H](CC(=O)O)NC(=O)[C@H](Cc5cccc7ccccc57)NC(=O)[C@@H]5CCCN5C4=O)C(=O)N[C@@H](CCSC)C(=O)N[C@@H](CCCCNC(=N)N)C(=O)N[C@@H](CC(=O)O)C(=O)N[C@@H](Cc4c[nH]c5ccccc45)C(=O)N[C@@H](CO)C(=O)N[C@@H]([C@@H](C)O)C(=O)N4CCC[C@H]4C(=O)N4C[C@H](O)C[C@H]4C(=O)N[C@@H](Cc4c[nH]c5ccccc45)C(=O)N[C@H](C(N)=O)CSCCC6=O)CCOCCOCCOCCn4cc(CCC(=O)NC[C@H](NC(=O)[C@@H]5CSCCC(=O)N6CN7CN(C6)C(=O)CCSC[C@H](NC(=O)[C@H](Cc6ccc(O)cc6)NC(=O)[C@@H]6CCCN6C(=O)[C@@H](C)NC(=O)[C@H](CCC(=O)O)NC(=O)[C@@H]6CCCN6C(=O)[C@H](CC(C)(C)C)NC(=O)[C@@H](NC(C)=O)CSCCC7=O)C(=O)N[C@@H](Cc6ccccc6)C(=O)N[C@@H](C)C(=O)N[C@@H](CC(=O)O)C(=O)N6CCC[C@H]6C(=O)N[C@@H](Cc6ccc(O)cc6)C(=O)N[C@@H](CCCC)C(=O)N5)C(N)=O)nn4)nn3)C(N)=O)NC1=O)C(=O)CCSC[C@H](NC(C)=O)C(=O)N[C@@H](CC(C)(C)C)C(=O)N1CCC[C@H]1C(=O)N[C@@H](CCC(=O)O)C(=O)N[C@H](C)C(=O)N1CCC[C@H]1C(=O)N[C@@H](Cc1ccc(O)cc1)C(=O)N2 [BCY11385]
- secretion of proinflammatory cytokines IFNγ and IL-2 [1]: dose-dependent increase

- improvement of Emax (CD137; BCY10000 relative to BCY8854): 1.5 fold
- improvement of in vitro potency (EC50) (CD137; BCY10000 relative to BCY8854): fourfold
- clearance ([2]; CL (mL/min/kg), SD rats, 2 mg/kg IV bolus): 19 mL/min/kg
SMILES: CCCC[C@@H]1NC(=O)[C@H](Cc2ccc(O)cc2)NC(=O)[C@@H]2CCCN2C(=O)[C@H](CC(=O)O)NC(=O)[C@H](C)NC(=O)[C@H](Cc2ccccc2)NC(=O)[C@@H]2CSCCC(=O)N3CN(CN(C3)C(=O)CCSC[C@@H](C(=O)N[C@@H](CNC(=O)CCOCCOCCOCCOCCOCCOCCOCCOCCOCCOCCOCCOCCn3cc(CCC(=O)NCCC(=O)N(C)CC(=O)N(C)CC(=O)N(C)CC(=O)N(C)CC(=O)N(C)CC(=O)N(C)CC(=O)N(C)CC(=O)N(C)CC(=O)N(C)CC(=O)N(C)CC(=O)N[C@H]4CSCCC(=O)N5CN6CN(C5)C(=O)CCSC[C@H](NC(=O)[C@@H](CC(=O)O)NC(=O)[C@H](Cc5cccc7ccccc57)NC(=O)[C@@H]5CCCN5C4=O)C(=O)N[C@@H](CCSC)C(=O)N[C@@H](CCCCNC(=N)N)C(=O)N[C@@H](CC(=O)O)C(=O)N[C@@H](Cc4c[nH]c5ccccc45)C(=O)N[C@@H](CO)C(=O)N[C@@H]([C@@H](C)O)C(=O)N4CCC[C@H]4C(=O)N4C[C@H](O)C[C@H]4C(=O)N[C@@H](Cc4c[nH]c5ccccc45)C(=O)N[C@H](C(N)=O)CSCCC6=O)nn3)C(N)=O)NC1=O)C(=O)CCSC[C@H](NC(C)=O)C(=O)N[C@@H](CC(C)(C)C)C(=O)N1CCC[C@H]1C(=O)N[C@@H](CCC(=O)O)C(=O)N[C@H](C)C(=O)N1CCC[C@H]1C(=O)N[C@@H](Cc1ccc(O)cc1)C(=O)N2 [BCY10000]
- secretion of proinflammatory cytokines IFNγ and IL-2 [1]: dose-dependent increase

- improvement in EC50 (CD137; [3]): 8.3 fold
- improvement in Emax (CD137; [3]): 2.0 fold
- half-life [2]: 1.8 h
SMILES: CCCC[C@@H]1NC(=O)[C@H](Cc2ccc(O)cc2)NC(=O)[C@@H]2CCCN2C(=O)[C@H](CC(=O)O)NC(=O)[C@H](C)NC(=O)[C@H](Cc2ccccc2)NC(=O)[C@@H]2CSCCC(=O)N3CN(CN(C3)C(=O)CCSC[C@@H](C(=O)N[C@@H](C)C(N)=O)NC1=O)C(=O)CCSC[C@H](NC(C)=O)C(=O)N[C@@H](CC(C)(C)C)C(=O)N1CCC[C@H]1C(=O)N[C@@H](CCC(=O)O)C(=O)N[C@H](CCCCNC(=O)CCc1cn(CCOCCOCCOCCOCCOCCOCCOCCOCCOCCOCCNC(=O)c3cc(C(=O)NCCOCCOCCOCCOCCOCCOCCOCCOCCOCCOCCn4cc(CCC(=O)NCCCC[C@H]5NC(=O)[C@H](CCC(=O)O)NC(=O)[C@@H]6CCCN6C(=O)[C@H](CC(C)(C)C)NC(=O)[C@@H](NC(C)=O)CSCCC(=O)N6CN7CN(C6)C(=O)CCSC[C@H](NC(=O)[C@H](Cc6ccc(O)cc6)NC(=O)[C@@H]6CCCN6C5=O)C(=O)N[C@@H](Cc5ccccc5)C(=O)N[C@@H](C)C(=O)N[C@@H](CC(=O)O)C(=O)N5CCC[C@H]5C(=O)N[C@@H](Cc5ccc(O)cc5)C(=O)N[C@@H](CCCC)C(=O)N[C@H](C(=O)N[C@@H](C)C(N)=O)CSCCC7=O)nn4)cc(C(=O)NCCOCCOCCOCCOCCOCCOCCOCCOCCOCCOCCn4cc(CCC(=O)N[C@H]5CSCCC(=O)N6CN7CN(C6)C(=O)CCSC[C@H](NC(=O)[C@@H](CC(=O)O)NC(=O)[C@H](Cc6cccc8ccccc68)NC(=O)[C@@H]6CCCN6C5=O)C(=O)N[C@@H](CCSC)C(=O)N[C@@H](CCCCNC(=N)N)C(=O)N[C@@H](CC(=O)O)C(=O)N[C@@H](Cc5c[nH]c6ccccc56)C(=O)N[C@@H](CO)C(=O)N[C@@H]([C@@H](C)O)C(=O)N5CCC[C@H]5C(=O)N5C[C@H](O)C[C@H]5C(=O)N[C@@H](Cc5c[nH]c6ccccc56)C(=O)N[C@H](C(N)=O)CSCCC7=O)nn4)c3)nn1)C(=O)N1CCC[C@H]1C(=O)N[C@@H](Cc1ccc(O)cc1)C(=O)N2 [BCY10918]
